According to the RNAGym collection of RNA variant scans (doi:10.1126/science.aae0568):
Variants at the floor of the assay were thinned out.

B1: tRNA (parent)
chain: GUUCCGUUGGCGUAAUGGUAACGCGUCUCCCUCCUAAGGAGAAGACUGCGGGUUCGAGUCCCGUACGGAACG

Variants of: B1
Test: yeast fitness relative to wild type (ratio to wild type); higher = fitter; tRNA-Arg(CCU), competitive growth, 37 C, YPD
How it was run: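 Genotype frequency changes were the basis for Darwinian fitness relative to wild type. The frequencies came from 100-nucleotide paired-end sequencing of gene amplicons from the start population and each end population of pooled yeast strains with tRNA-Arg(CCU) gene variants at the native locus. Competition ran in YPD at 37°C for 24 hours in six replicates, genotypes needed ≥ 100 starting reads, and estimates < 0.5 were set to 0.5.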

Variant | yeast fitness
A45G U54G | 0.563
A45U A70U | 0.925
A45U A70G | 1.09
C46G C61A A65C | ≤ 0.5
C46G A65C G67A | 0.732
A45U G48A | 0.824
A45G C46U G50C | ≤ 0.5
C46A A70C | 1.02
U47C U59A | 0.961
C46G G63A | 0.798
A45C G68A | 0.838
A45C G68U | 0.739
A45U C60U | 0.737
C46G G63A A65U | 0.721
A45U C49G C55G G67C | 0.532
U47A G48C | 0.82
C46U U53C A70U | 0.608
C46A A57G C61U | 0.704
C46U C62G | 0.969
A45U C46U A57U | 0.539
A45U G56C A57G G68U | ≤ 0.5
C46G U54C C60A C62A | ≤ 0.5
C46G G52A C62U | 0.639
U47A A57U | 0.655

Variant | yeast fitness
U47A U59C | 0.873
C46U G51C A70C | 0.504
C46U G51C A70U | 0.557
C46G G68A | 0.825
C46G G68U | 0.658
C46G G68C | 0.795
U47A C55G G68A | ≤ 0.5
U47C U59A G63C | 0.58
U47C C66U A69C | 0.675
C46U C55U A69U | 0.76
U47C C66U | 0.963
A45G C60A | 0.632
A45G C49G A65C | ≤ 0.5
U47C A65U | 0.998
U47G C62G A69C | 0.508
U47G C62G A69U | 0.545
C46U U54C A57G | 0.622
C46A U54G | 0.544
U47C G56A | 0.999
A45U C49A G52C G56A | ≤ 0.5
A45G C46U | 0.991
A45G C46A | 0.916
A45G G56A U59A | ≤ 0.5
A45C U47C | 0.951

Variant | yeast fitness
A45C U47A | 0.934
C46A G56A A70G | 1.01
A45G C66U | 0.952
A45C G63C | 0.589
A45U C66U G68A | 0.665
U47C G58C A65C | 0.614
A45U C61G | 0.569
A45U C60G C66A | ≤ 0.5
U47C A57G A69U | 0.569
C46U C60G | 0.627
C46U C60U | 0.807
C46U C60A | 0.543
C46A G52C G63A A65U | ≤ 0.5
C46U U59G C60A G63C A69U | 0.632
A45U G50C | 0.728
C46A C55G C66U A69C | ≤ 0.5
C46U C61G A69U | 0.627
A45G C61A A70G | 0.55
C46G C60U G68C | ≤ 0.5
C46U C61G | 0.593
C46G G50C G56A A57U | ≤ 0.5
A45G G63A | 0.747
A45G G63U | 0.732
A45G G58C G67U G68C | ≤ 0.5

Variant | yeast fitness
A45U C46U U47C U64C | 0.988
A45G C60A C62A | 0.57
A45U A65G G67U A69G | ≤ 0.5
C46A A69G | 0.932
C46A A69C | 0.839
C46A A69U | 1.1
C46A C62A | 0.805
A45U C46G G52A | 0.578
A45C G63C C66U | ≤ 0.5
U47C C61U | 0.888
C46A C61G | 0.637
C46A C61A | 0.758
A45U C55U | 0.743
A45C U53C C66U | ≤ 0.5
C46U G51C | 0.571
A45C U47C A57C G68C | ≤ 0.5
A45U G48A C55A A65C | ≤ 0.5
C46U A69G | 0.894
A45G C49U | 0.941
A45G C49G | 0.712
A45U G63C A65G | 0.647
A45U G63C A65U | 0.727
U47C G48C | 0.797
C46A G63C G67A | 0.614

Variant | yeast fitness
A45U C46G C60A | 0.557
A45C U47A U53C | ≤ 0.5
C46G C49G | 0.966
C46G C49A | 0.7
C46G C49U | 0.981
A45U G50A G68C A69U | ≤ 0.5
C46U C55A C66U | 0.555
C46A | 0.999
C46G | 0.99
C46U | 0.986
C46G A57C A69C | ≤ 0.5
C46A C61G A70U | 0.525
A45C G58C A69C | 0.651
C46U G58C | 0.825
C46U G58A | 0.985
A45U C62A | 0.655
C46G G58A U59G | ≤ 0.5
U47C G67A | 0.874
C46U G56A A70G | 0.697
C46G C62U C66U | 0.746
U47A G58C | 1.06
A45G A65U | 0.911
A45G A65C | 0.868
C46U G48A | 0.93

Variant | yeast fitness
A45U C55U A70C | 0.589
C46A G58C U59C | 0.545
C46U U64C | 1.01
C46U U64A | 1.03
U47C G52A G63A | ≤ 0.5
A45G G48A | 1.1
C46U U47C | 0.911
C46U U47G | 0.823
C46U C55A G56C | 0.561
C46U G51A C66U | 0.778
A45U A57G G67A | 0.598
U47C C66U A70U | 0.548
C46U A70U | 1.05
C46U A70G | 1.05
C46U C60A A70U | 0.585
A45U A65G | 0.947
A45U A65U | 0.959
C46U U54C A70U | 0.804
A45U G48A C55A | 0.543
A45U C61G A65C | ≤ 0.5
U47G C49U | 0.682
U47G C49A | 0.68
A45U C46G | 0.739
U47G C60G | 0.675

Variant | yeast fitness
U47G C60U | 0.548
C46U G51C C66G | ≤ 0.5
C46G G50C | 0.949
C46G G50A | 1.04
C46A A57G | 0.964
C46A A57U | 0.792
C46A A57C | 0.57
C46G C49A A69U | 0.549
U47A C60U G63C A69U | ≤ 0.5
U47C A57U A65U | 0.567
C46U C60G A65U | 0.557
C46U G50A C66U | 0.792
A45U G48A G56A | 0.975
U47A G68U | 0.775
U47A G68A | 0.621
C46U G68C | 1.02
U47A A69U | 0.984
A45G C62U C66A | ≤ 0.5
A45G C62U | 0.968
A45G A57G G63A | ≤ 0.5
C46U C49U | 0.98
C46U C49A | 0.858
U47C A57G | 0.921
